# Laboratory results: ChEMBL document CHEMBL1131173, “Alkoxypsoralens, novel nonpeptide blockers of Shaker-type K+ channels: synthesis and photoreactivity” (J Med Chem, 1998)
# Assays:
# [1] = target: T1, Potassium voltage-gated channel subfamily A member 1 (Homo sapiens, UniProt Q09470); experiment: K+ channel blocking activity as blockade at 25 uM in Xenopus laevis Ranvier nodes; format: functional
# Method in brief: (§1)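 On the Ranvier node, compound was tested at 25 µM. Steady-state K+ current block (BK) was normalized to currents in normal bathing medium. Peak Na+ current block was measured at 70 mV pulse amplitude and normalized the same way. Selectivity S = BK/BNa.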
# [2] = target: T1, Potassium voltage-gated channel subfamily A member 1; experiment: Selectivity of K+ current blockade given by Bk/BNa in Xenopus laevis; format: functional; method in brief: as §1
# [3] = target: Potassium voltage-gated channel subfamily A member 3 (Mus musculus, UniProt P16390); experiment: Blockade of peak Kv1.3 potassium currents; format: functional
# Chain of Potassium voltage-gated channel subfamily A member 3 (P16390 whole entry): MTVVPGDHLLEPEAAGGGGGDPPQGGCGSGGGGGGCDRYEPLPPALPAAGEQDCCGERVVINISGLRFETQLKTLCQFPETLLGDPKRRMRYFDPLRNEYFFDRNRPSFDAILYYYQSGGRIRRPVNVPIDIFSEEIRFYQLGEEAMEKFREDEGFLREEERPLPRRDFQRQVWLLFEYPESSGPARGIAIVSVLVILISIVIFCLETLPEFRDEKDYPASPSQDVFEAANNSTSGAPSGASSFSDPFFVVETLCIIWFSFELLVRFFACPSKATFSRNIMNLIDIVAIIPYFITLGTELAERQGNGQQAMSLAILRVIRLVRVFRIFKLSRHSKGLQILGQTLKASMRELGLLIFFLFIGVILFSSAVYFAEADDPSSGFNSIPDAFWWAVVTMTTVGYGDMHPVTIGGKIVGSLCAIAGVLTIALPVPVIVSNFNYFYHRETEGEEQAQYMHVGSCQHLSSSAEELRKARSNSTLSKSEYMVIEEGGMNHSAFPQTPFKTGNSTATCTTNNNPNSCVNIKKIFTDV
# Method in brief: (§2)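 Channels expressed in mammalian cells and recorded by whole-cell patch clamp. Each compound was applied at several concentrations, and the apparent dissociation constant Kd was calculated for block of peak K+ current.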
# [4] = target: T2, Voltage-gated potassium channel KCNC1 (Homo sapiens, UniProt P48547); experiment: Blockade of peak K+ currents against Kv3.1 gene; format: functional; method in brief: as §2
# T2 sequence (P48547 whole entry): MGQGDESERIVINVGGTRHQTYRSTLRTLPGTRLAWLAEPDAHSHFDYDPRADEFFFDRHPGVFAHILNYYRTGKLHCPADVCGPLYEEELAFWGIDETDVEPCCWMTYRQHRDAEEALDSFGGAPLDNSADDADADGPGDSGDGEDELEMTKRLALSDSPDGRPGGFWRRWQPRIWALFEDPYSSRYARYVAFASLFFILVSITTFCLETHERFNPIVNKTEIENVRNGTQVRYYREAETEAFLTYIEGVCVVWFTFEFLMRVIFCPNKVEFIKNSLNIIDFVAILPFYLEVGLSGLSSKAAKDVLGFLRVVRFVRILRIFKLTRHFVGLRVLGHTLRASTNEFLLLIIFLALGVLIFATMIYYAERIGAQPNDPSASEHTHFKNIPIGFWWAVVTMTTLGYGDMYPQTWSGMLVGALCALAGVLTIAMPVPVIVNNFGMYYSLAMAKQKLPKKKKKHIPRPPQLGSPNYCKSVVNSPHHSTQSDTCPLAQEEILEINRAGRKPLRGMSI
# [5] = Compound was tested for production of singlet oxygen, measured as decrease in absorbance of N,N-dimethyl-p-nitrosoaniline (RNO) at 440 nm after 5 hr of UV-A irradiation; format: ADME; conditions: 10 µM
# Method in brief: (§3)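 Singlet oxygen generation by compound at 10 µM in O2-saturated solution, read as RNO bleaching. Absorbance decrease was measured at 440 nm after 5 h of UV-A irradiation (4.5 mW/cm2, incident dose 81 J/cm2).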
# [6] = (§4) Compound was tested for in vitro phototoxicity against nauplii of Artemia salina after UV-irradiation
# Method in brief: (§5)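 Artemia salina nauplii were hatched for 48 h, and ten per vial were placed in 3 mL seawater containing compound from 100 nM upward in methanol. Incubation was at 25 °C either under daylight or under added UV-A (1.3 mW/cm2, incident dose 112 J/cm2). Dead nauplii were counted at 24 h to give LC50. Run in triplicate.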
# [7] = target: Potassium voltage-gated channel subfamily A member 2 (Homo sapiens, UniProt P16389); experiment: Blockade of peak K+ currents against Kv1.2 gene; format: functional; method in brief: as §2
# Chain of Potassium voltage-gated channel subfamily A member 2 (P16389 whole entry): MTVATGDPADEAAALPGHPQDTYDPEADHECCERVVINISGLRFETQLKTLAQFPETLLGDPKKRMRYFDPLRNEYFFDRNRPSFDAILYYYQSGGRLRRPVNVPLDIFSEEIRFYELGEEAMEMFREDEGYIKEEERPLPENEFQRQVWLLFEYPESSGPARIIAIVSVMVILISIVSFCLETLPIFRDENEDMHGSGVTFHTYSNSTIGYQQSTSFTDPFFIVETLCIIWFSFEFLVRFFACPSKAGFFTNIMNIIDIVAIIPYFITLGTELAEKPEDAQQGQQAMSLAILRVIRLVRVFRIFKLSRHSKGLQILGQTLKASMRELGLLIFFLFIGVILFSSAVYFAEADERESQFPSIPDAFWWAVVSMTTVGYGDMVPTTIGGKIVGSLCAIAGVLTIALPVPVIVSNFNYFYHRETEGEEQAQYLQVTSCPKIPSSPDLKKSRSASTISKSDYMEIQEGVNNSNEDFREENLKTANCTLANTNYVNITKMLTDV
# Nucleic Acid [8] = experiment: Photobinding to Poly(dA-dT)-Poly(dA-dT)-DNA after UV-A irradiation; format: nucleic-acid assay
# Method in brief: (§6)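 Poly(dA-dT)-poly(dA-dT) at 10 µM in 0.1 M MOPS, pH 7.0, with compound at a 1:1 compound:DNA ratio. Samples were kept 30 min in the dark or irradiated 30 min at 365 nm (4.5 mW/cm2, 8.1 J/cm2). Melting profiles gave ΔTm = Tm(DNA+drug) − Tm(DNA), as the mean of three determinations.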
# Nucleic Acid [9] = experiment: Photobinding to Poly(dA-dT)-Poly(dA-dT)-DNA in dark, determined by the shift of thermal transition temperature; format: nucleic-acid assay; method in brief: as §6
# [10] = target: T1, Potassium voltage-gated channel subfamily A member 1; experiment: Blockade of peak K+ currents against Kv1.1 gene; format: functional; method in brief: as §2
# [11] = (§7) Compound was tested for in vitro phototoxicity against nauplii of Artemia salina in daylight; method in brief: as §5
# Artemia salina [12] = experiment: Photoinduced dose modification against nauplii of Artemia salina; format: functional
# Method in brief: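 Artemia salina nauplii were collected 48 h after hatching, ten per vial in 3 mL seawater, with compound from 100 nM upward; methanol was the vehicle. Vials were incubated at 25 °C under daylight or with added UV-A (1.3 mW/cm2, incident dose 112 J/cm2). Dead nauplii were counted at 24 h to give LC50. Assays were run in triplicate.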
# Artemia salina [13] = experiment: as §4; format: functional; conditions: light or radiation study; method in brief: as §5
# Artemia salina [14] = experiment: as §7; format: functional; conditions: light or radiation study; method in brief: as §5
# [15] = compound was tested for production of singlet oxygen, measured as decrease in absorbance of N,N-dimethyl-p-nitrosoaniline (RNO) at 440 nm after 5 hr of UV-A irradiation; format: ADME; conditions: 10 µM; method in brief: as §3
# [16] = target: Potassium voltage-gated channel subfamily A member 5 (Homo sapiens, UniProt P22460); experiment: Blockade of peak K+ currents against Kv1.5 gene; format: functional
# Chain of Potassium voltage-gated channel subfamily A member 5 (P22460 whole entry): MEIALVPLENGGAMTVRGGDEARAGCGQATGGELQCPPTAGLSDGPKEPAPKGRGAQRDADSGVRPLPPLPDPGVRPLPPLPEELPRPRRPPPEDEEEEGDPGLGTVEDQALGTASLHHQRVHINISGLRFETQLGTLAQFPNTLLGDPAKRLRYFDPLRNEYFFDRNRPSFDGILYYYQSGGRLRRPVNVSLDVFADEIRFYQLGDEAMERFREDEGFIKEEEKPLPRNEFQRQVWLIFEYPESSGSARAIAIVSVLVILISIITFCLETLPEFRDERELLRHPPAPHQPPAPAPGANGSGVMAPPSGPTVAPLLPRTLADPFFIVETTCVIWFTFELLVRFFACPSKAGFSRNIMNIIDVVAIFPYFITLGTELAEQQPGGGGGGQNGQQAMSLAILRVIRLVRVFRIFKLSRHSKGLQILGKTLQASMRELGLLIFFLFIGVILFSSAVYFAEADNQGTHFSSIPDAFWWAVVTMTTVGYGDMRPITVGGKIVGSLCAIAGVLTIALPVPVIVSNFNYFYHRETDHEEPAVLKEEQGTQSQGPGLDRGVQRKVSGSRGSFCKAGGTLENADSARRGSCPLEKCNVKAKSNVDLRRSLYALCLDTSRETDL
# Method in brief: (§8)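 Whole-cell patch-clamp recording of cloned channels expressed in mammalian cells. Each compound was tested at several concentrations, and an apparent Kd for block of peak K+ current was calculated.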
# [17] = target: Potassium voltage-gated channel subfamily A member 6 (Homo sapiens, UniProt P17658); experiment: Blockade of peak K+ currents against Kv1.6 gene; format: functional; method in brief: as §8
# Chain of Potassium voltage-gated channel subfamily A member 6 (P17658 whole entry): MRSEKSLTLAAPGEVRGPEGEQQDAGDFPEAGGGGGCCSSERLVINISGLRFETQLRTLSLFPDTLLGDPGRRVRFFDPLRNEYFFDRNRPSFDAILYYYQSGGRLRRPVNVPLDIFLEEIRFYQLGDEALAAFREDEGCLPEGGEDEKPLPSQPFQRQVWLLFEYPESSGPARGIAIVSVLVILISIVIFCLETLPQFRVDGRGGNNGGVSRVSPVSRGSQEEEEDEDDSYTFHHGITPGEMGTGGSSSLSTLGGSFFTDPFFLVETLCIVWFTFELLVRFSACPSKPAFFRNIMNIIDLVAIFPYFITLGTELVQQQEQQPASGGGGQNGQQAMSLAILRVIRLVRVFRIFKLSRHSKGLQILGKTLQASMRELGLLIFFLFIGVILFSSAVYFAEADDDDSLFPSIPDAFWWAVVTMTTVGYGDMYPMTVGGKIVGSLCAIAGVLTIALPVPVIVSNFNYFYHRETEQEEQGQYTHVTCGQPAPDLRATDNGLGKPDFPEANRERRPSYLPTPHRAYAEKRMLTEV
# [18] = Compound was tested for production of single oxygen, measured as decrease in absorbance of N,N-dimethyl-p-nitrosoaniline (RNO) at 440 nm after 5 hr of UV-A irradiation; format: ADME; conditions: 10 µM
# Method in brief: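 Singlet oxygen from compound at 10 µM was measured in O2-saturated solution by bleaching of N,N-dimethyl-p-nitrosoaniline. The read-out was the fall in absorbance at 440 nm after 5 h of UV-A (4.5 mW/cm2, incident dose 81 J/cm2).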
# T1 sequence (Q09470 whole entry): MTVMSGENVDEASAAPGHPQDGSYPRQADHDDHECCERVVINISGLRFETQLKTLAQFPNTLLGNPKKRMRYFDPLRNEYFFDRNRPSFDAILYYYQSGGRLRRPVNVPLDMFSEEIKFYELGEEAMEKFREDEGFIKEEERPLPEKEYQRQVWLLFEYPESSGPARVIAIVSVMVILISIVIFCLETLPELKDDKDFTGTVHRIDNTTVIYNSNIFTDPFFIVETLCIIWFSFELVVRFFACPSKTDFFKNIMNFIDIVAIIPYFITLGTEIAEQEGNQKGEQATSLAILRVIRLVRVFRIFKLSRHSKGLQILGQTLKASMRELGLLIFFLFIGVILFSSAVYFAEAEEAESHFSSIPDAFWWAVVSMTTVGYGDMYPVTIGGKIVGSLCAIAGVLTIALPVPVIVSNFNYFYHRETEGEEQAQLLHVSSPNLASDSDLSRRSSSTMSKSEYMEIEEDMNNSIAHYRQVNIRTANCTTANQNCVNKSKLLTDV
SMILES,BK [1] [%],Selectivity [2],LC50 [6] [µM],ΔTm (Nucleic Acid [8]) [°C],ΔTm (Nucleic Acid [9]) [°C],LC50 [11] [µM],Dose modification (Artemia salina [12]),other results
CCOc1cc(OCC)c2ccc(=O)oc2c1,40,0.7,,,,,,
COc1c2c(cc3ccc(=O)oc13)CCO2,4,5,,,,,,
CCOc1c2ccoc2c(OCC)c2oc(=O)ccc12,75,14,> 100,0.5,0.5,> 100,,Kd [3]: 28 µM; Kd [4]: 178 µM; O2 production [5]: -4%; Kd [7]: 23 µM; Kd [10]: 167 µM
C=CCOCc1c2ccoc2c(OC)c2oc(=O)ccc12,24,6,,,,,,
Cc1coc2cc3oc(=O)cc(C)c3cc12,25,8,,,,,>150,LC50 (Artemia salina [13]): 0.7 µM; LC50 (Artemia salina [14]): > 100 µM
COCc1c2occc2c(OC)c2ccc(=O)oc12,35,26,> 100,1,1,> 100,,Kd [3]: 28 µM; O2 production [15]: 4%
COCc1c(C)oc2c(C)c3oc(=O)cc(C)c3cc12,31,11,20,> 20,0.5,> 100,>5,O2 production [15]: 50%
COCc1cc(=O)oc2cc3occ(-c4ccccc4)c3cc12,27,2,,,,,,
COc1c2occc2cc2ccc(=O)oc12 [METHOXSALEN],5,4,2.2,10,1,> 100,>40,O2 production [5]: 9%
CCOCc1c2ccoc2c(OC)c2oc(=O)ccc12,16,2,,1.5,2,,,O2 production [15]: 7%
Cc1coc2cc3oc(=O)ccc3cc12,63,15,0.5,9,1,> 100,>200,O2 production [5]: 71%
CC[N+](CC)(CC)Cc1c(C)oc2c(C)c3oc(=O)cc(C)c3cc12.[Cl-],27,5,,16,7,,,O2 production [15]: 66%
COCc1c2ccoc2c(OC)c2oc(=O)ccc12,14,3,,,,,,LC50 (Artemia salina [13]): > 100 µM; LC50 (Artemia salina [14]): > 100 µM
COCc1cc(=O)oc2cc3occ(C)c3cc12,52,17,2.5,> 20,0.5,> 100,>40,Kd [3]: 90 µM; Kd [4]: 213 µM; O2 production [5]: 43%; Kd [7]: 18 µM; Kd [10]: 56 µM
CCOCc1c(C)oc2c(C)c3oc(=O)cc(C)c3cc12,55,6,,> 20,1,,,O2 production [15]: 50%
CCOc1cc(OCC)c2c(COC)cc(=O)oc2c1,35,1.8,,,,,,
Cc1cc(=O)oc2cc3c(cc12)C(C)CO3 (centres undefined),45,22,,,,,>4,LC50 (Artemia salina [13]): 25 µM; LC50 (Artemia salina [14]): > 100 µM
Cc1coc2cc3oc(=O)cc(CO)c3cc12,11,4,,,,,,
COc1c2ccoc2cc2oc(=O)ccc12 [BERGAPTEN],52,14,2.5,13,0.5,> 100,>40,Kd [16]: 177 µM; Kd [17]: 187 µM; Kd [3]: 101 µM; O2 production [18]: 5%; Kd [4]: 111 µM; Kd [7]: 41 µM; Kd [10]: > 200 µM
O=c1ccc2cc3c(-c4ccccc4)coc3cc2o1,68,1.4,,,,,,
COc1c2ccoc2c(OC)c2oc(=O)ccc12 [ISOPIMPINELLIN],,,> 100,1,0.5,> 100,,O2 production [15]: -5%
CC[N+](CC)(CC)Cc1c2ccoc2c(OC)c2oc(=O)ccc12,20,7,,,,,,
COc1c2occc2c(COC(C)C)c2ccc(=O)oc12,10,3,,,,,,
CC1COc2cc3oc(=O)ccc3cc21 (centres undefined),23,3,25,0.5,0.5,> 100,>4,O2 production [5]: 100%
